Compound activity: PubChem BioAssay, several laboratories
FXIIa inh – human FXIIa protease inhibitors, primary screen, biochemical, 1536-well. hit rate 0.3% among 220,000. inhibition, % at 5 µM. purified FXIIa, Boc-QGR-AMC fluorogenic substrate, 2 h. Coagulation factor XII (Homo sapiens), P00748; in the data active means inhibition above about 40%;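 further: 0% = enzyme with no compound and 100% = blank without enzyme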
PGE2 EP2 inh – human EP2 receptor antagonists, primary screen, TR-FRET cAMP, C6 glioma cells; Prostaglandin E2 receptor EP2 subtype (Homo sapiens), P43116; C6 glioma cells expressing human EP2; cells stimulated with saturating PGE2; inhibition, % at 25 µM; hit rate 0.52% among 260,000;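 active means percent inhibition above 40 after rounding to a whole number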;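 further: rat C6 glioma host cells with rolipram phosphodiesterase inhibitor present; the protocol text gives 20 µM as final concentration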
Target sequence (P43116 whole entry, looked up): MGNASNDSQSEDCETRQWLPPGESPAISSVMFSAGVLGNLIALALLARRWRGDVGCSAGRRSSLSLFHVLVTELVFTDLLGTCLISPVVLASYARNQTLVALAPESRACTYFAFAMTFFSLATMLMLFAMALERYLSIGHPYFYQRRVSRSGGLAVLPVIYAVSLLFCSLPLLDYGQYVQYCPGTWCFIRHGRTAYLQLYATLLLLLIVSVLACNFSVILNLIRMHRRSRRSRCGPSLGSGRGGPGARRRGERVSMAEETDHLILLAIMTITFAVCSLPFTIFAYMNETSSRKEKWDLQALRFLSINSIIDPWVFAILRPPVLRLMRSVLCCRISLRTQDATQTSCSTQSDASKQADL
FXIa inh 1536 – human FXIa protease inhibitors, primary screen, biochemical, 1536-well; inhibition, % at 5 µM; purified FXIa, Boc-Glu-Ala-Arg-AMC fluorogenic substrate; AID 798, 2007; hit rate 0.14% among 220,000;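 active means inhibition of at least 40%; inactive means inhibition below 40%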;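 further: fluorescence of freed AMC excited at 355 nm; 0% = enzyme without compound and 100% = no enzyme blank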
thrombin 1536 – human alpha-thrombin inhibitors, primary screen, counter-screen for coagulation protease inhibitor project, biochemical, 1536-well, fluorogenic AMC substrate; Prothrombin (Homo sapiens), P00734; Boc-VPR-AMC fluorogenic substrate cleavage; inhibition, % at 5 µM; hit rate 0.26% among 220,000; AID 1046, 2008;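 active means inhibition at or above 40%; inactive means inhibition below 40%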;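 further: 0% = enzyme with no compound and 100% = wells without enzyme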
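signal = AMC fluorescence, 355/460 nm | material = human alpha-thrombin enzyme | control set = enzyme without compound as high, wells lacking enzyme as low | times = reaction at room temperature | read-out basis = percent inhibition scaled between no-compound controls and no-enzyme blanks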
KLK5 inh – human KLK5 protease inhibitors, primary screen, biochemical, 1536-well | inhibition, % at 5 µM | AID 873, 2007 | recombinant hK5, fluorogenic AMC substrate cleavage | hit rate 0.59% among 210,000 | Kallikrein-5 (Homo sapiens), Q9Y337;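 active means inhibition of 40% or more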;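 further: 0% = enzyme controls without compound and 100% = no-enzyme blanks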
Target sequence (Q9Y337 67-293 limits assumed): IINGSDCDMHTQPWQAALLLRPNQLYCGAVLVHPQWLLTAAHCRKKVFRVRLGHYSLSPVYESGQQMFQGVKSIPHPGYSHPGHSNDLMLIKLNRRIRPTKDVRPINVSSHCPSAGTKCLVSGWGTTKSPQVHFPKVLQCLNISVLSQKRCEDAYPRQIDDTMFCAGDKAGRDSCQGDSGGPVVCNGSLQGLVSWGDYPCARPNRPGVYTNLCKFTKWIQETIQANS
EP2 mod – EP2 receptor modulators, cAMP readout, primary screen, cell-based, HTRF cAMP, PGE2 stimulation. Prostaglandin E2 receptor EP2 subtype (Homo sapiens), P43116. EP2-expressing cells, cAMP HTRF FRET, PGE2 co-stimulation. induction, % at 25 µM. hit rate 0.83% among 260,000;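 active means compounds whose cAMP rise, as percent of the full-agonist control response, exceeds 60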;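 further: rat C6 glioma line stably carrying human EP2 under a CMV promoter; the protocol text gives 20 µM as final concentration; 100% = response of wells given 1 µM PGE2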
* hit, by the source's call; · = not tested or not shown; ! = not confirmed by another sample. In the library only some 2.1% were active in any assay of this set; here they are far more common.

SMILES	FXIIa inh	PGE2 EP2 inh	FXIa inh 1536	thrombin 1536	KLK5 inh	EP2 mod
COc1ccc(NC(=O)C2CCCCN2S(=O)(=O)c2ccc(F)cc2)c(OC)c1 (stereo unspecified)	23	9	1	11	41*	-6
COc1cc(OC)cc(C(=O)Nc2ccc(O)c(-c3nc4ccc(C)cc4o3)c2)c1	·	16	·	·	·	13
O=C(c1ccco1)N1N=C(c2ccc(Cl)cc2)CC1(O)C(F)(F)F (stereo unspecified)	6	7	-4	-7	-4	61*
CCn1c(N2CCC(C(=O)Nc3ccc4c(c3)OCCO4)CC2)nc2ccccc21	·	·	·	·	·	-5
CC1CCCCN1C(=O)CSc1nnc(CNc2nc(-c3ccccc3)cs2)n1C (stereo unspecified)	·	16	·	·	·	2
COC(=O)/C(=C(/F)Sc1cc(C)c(O)c(C)c1)C(F)(F)F	11	99*	-8	-3	-31	-20
C[N+](C)(C)CCN[N@+]1(C)CCCc2ccccc21	·	40*	·	·	·	19
N/C(=N\c1nc2ccccc2o1)NC(=O)c1ccccc1F	-1	17	-2	-2	-25	-37
Cc1cc(C)nc(SCC(=O)Nc2ncc(Cc3ccccc3Cl)s2)n1	·	15	·	·	·	28
O=C(COC(=O)[C@H](Cc1ccccc1)NC(=O)c1ccco1)NC(c1ccccc1)c1ccccc1	-10	11	-11	-4	-9	62*
O=C(NCCN1CCc2ccccc2C1)C1CC(=O)N(C2CCCC2)C1 (stereo unspecified)	73*	16	5	0	2	28
CCCNC(=O)N1CCN(c2ncccn2)CC1	19	13	17	24	61*	0
CCC(C)Nc1nc(N)c([N+](=O)[O-])c(Nc2cc(OC)ccc2OC)n1 (stereo unspecified)	7	4	-1	-4	2	36
CCOc1ccc(N=C2NN=C(c3cc(C)n(CC4CCCO4)c3C)CS2)cc1 (stereo unspecified)	36	7	30	10	45*	-41
Cc1ccc(C)c(/C(O)=C2/C(=O)C(=O)N(Cc3cccnc3)C2c2ccncc2)c1 (stereo unspecified)	·	9	·	·	·	3
CCOc1ccccc1NC(=O)C(NCC1CCCCC1)c1ccccc1 (stereo unspecified)	-1	9	-6	-1	-14	65*
Cc1ccc(-c2nc(=S)c3c(n2Cc2ccco2)CCCC3)cc1	3	-1	-15	-4	-9	21
COc1ccc(-c2cnc(SCC(=O)Nc3ccc4c(c3)OCO4)n2Cc2ccco2)cc1	11	·	3	-3	6	23
CCOc1nc(CC(C)C)c2c(c1C#N)CC(C)(C)OC2	12	6	1	-2	2	62*
Cc1ccc(-c2csc(NC3OC(=O)c4c#cccc43)n2)cc1 (stereo unspecified)	·	9	·	·	·	-56
Cc1ccccc1NC(=O)c1cccc2nc3ccccc3nc12	44*	·	13	1	14	38
CCCC(=O)N1c2ccc(-c3csc(NC(=O)c4cccc(OC)c4)n3)cc2CC1C (stereo unspecified)	·	7	·	·	·	-48
CC1CCN(C(=O)C2CCN(Cc3ccc(F)cc3)CC2)CC1	·	10	·	·	·	11
COc1ccc2[nH]c(=O)c(C(c3nnnn3C3CCCCC3)N3CCCc4ccccc43)cc2c1 (stereo unspecified)	·	5	·	·	·	51
N#CC(c1ccc(F)cc1)c1ccc(C(=O)c2ccccc2)cc1 (stereo unspecified)	12	9	4	-10	-2	2
SMILES	FXIIa inh	PGE2 EP2 inh	FXIa inh 1536	thrombin 1536	KLK5 inh	EP2 mod
CCOC(=O)/C(C)=C1\NC(C)(C)Cc2ccccc21	65*	9	5	-2	40	0
CCOc1ccc(C(C(=O)NC2CCCC2)N(C(=O)c2ccco2)C2CCCC2)cc1 (stereo unspecified)	·	5	·	·	·	-16
N#CSC1CS(=O)(=O)C=C1Cl (stereo unspecified)	·	133*	·	·	·	-111
Cc1ccnc(N=Cc2c(O)ccc3oc4c(c23)CCCC4)c1	11	13	-4	-1	-4	62*
O=C(CSc1nc2ccccc2o1)c1cc2ccccc2oc1=O	13	18	6	81*	30	-1
O=C(Cc1ccccc1F)N1CCCC1c1nc(-c2ccncc2)n[nH]1 (stereo unspecified)	·	3	·	·	·	-33
Cc1ccc(/C=C/C(=O)c2ccc(Br)cc2)o1	·	95*	·	·	·	-107
CCOc1ccc(NC(=O)CN2C(=O)/C(=C3\SC(=S)N(C4CCS(=O)(=O)C4)C3=O)c3ccccc32)cc1 (stereo unspecified)	22	3	53*	3	36	11
N#CC1=C(N)Oc2n[nH]c(-c3cccs3)c2C1c1cccs1 (stereo unspecified)	-6	52*	-7	-8	0	-20
CCOC(=O)c1c(NC(C)=O)sc2c1CC(C)CC2 (stereo unspecified)	·	8	·	·	·	80*
COc1ccc(C(=O)Nc2ccc(C(=O)O)cc2)cc1S(=O)(=O)N1CCCCC1	·	8	·	·	·	-4
N#CC(C#N)=C1C=CC=CN1/C(=C\c1ccccc1)C(=O)c1cccs1	6	49*	10	-2	0	2
CCCCC[C@H](O)/C=C/[C@@H]1[C@@H](CCCCCCC(=O)O)[C@@H](O)C[C@H]1O	8	10	9	0	-7	83*
C[N+](C)(C)CCN(Cc1cccs1)c1ccccn1	·	55*	·	·	·	14
CCCc1cc(=O)[nH]c(SCCOc2ccc(Cl)cc2)n1	21	7	4	-3	-14	64*
CCN(CC)CCCN(Cc1cc2cc3c(cc2[nH]c1=O)OCO3)C(=S)Nc1ccccc1OC	38	10	35	45*	52*	-37
Cc1cc(OC(=O)c2ccc(Cl)cc2Cl)nc(C)n1	45*	2	6	4	-53	50
COc1ccc(NC(=O)C2CCCCN2S(=O)(=O)c2ccc(F)cc2)cc1 (stereo unspecified)	18	5	4	18	53*	2
CCCC(c1nnnn1C1CCCCC1)N(Cc1ccco1)Cc1cc2cc(C)c(C)cc2[nH]c1=O (stereo unspecified)	·	8	·	·	·	72*
CC(C)(C)c1ccc(C(O)CN2CCC3(CC2)CC(O)c2ccccc2O3)cc1 (stereo unspecified)	·	12	·	·	·	-54
COc1ccc(O)c(CN(Cc2ccncc2)C2CC(C)(C)NC(C)(C)C2)c1	·	5	·	·	·	-7
Cc1nn(C)c(C)c1NC(=O)CCSc1nc(-c2ccc3c(c2)OCO3)cc(C(F)(F)F)n1	·	10	·	·	·	-32
CCCn1c(SCc2ccc(Cl)cc2)nc2c1c(=O)[nH]c(=O)n2C	2	4	-10	-11	-17	48
CCN(CC)C(=S)SSC(=S)N(CC)CC	13	60*!	11	4	-3	-36
